Results: ChEMBL document CHEMBL5724801, “EUbOPEN Chemogenomics Library - Multiplex” (2024)
Several values for one entry are separate records, joined by “and”; a condition that tells them apart may be missing. Identical values can stand only once.

System: HEK-293T
Assay: Multiplex assay against HEK293T
Type: toxicity, cell-based
Conditions: human
In short: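 Phenotypes for tubulin, mitochondrial mass and membrane permeability are expressed as per cents of healthy-nucleus cells. Cells were stained live at seeding with Hoechst33342, BioTracker Green Microtubule Cytoskeleton Dye, MitoTracker Red and Annexin V Alexa Fluor 680, then imaged after compound addition on a CQ1 microscope at 37°C and 5% CO2. Machine-learning gating in CellPathfinder separated Hoechst high-intensity objects from normal cells, divided normal cells by nuclear state (healthy, pyknosed, fragmented) and divided pyknosed cells into mitotic or apoptotic.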

[1] = 12 h, 1 µM, compound concentration 1 uM
[2] = 12 h, 10 µM, compound concentration 10 uM
[3] = 24 h, 1 µM, compound concentration 1 uM
[4] = 24 h, 10 µM, compound concentration 10 uM
[5] = 48 h, 1 µM, compound concentration 1 uM
[6] = 48 h, 10 µM, compound concentration 10 uM

O=C(NCc1cccc(O)c1)Nc1nc(-c2ccncc2)cs1
Population Apoptotic (%) [1]: 7.14% and 10.34% | Population Fragmented Nuclei (%) [1]: 2.92% and 3.91% | Population Healthy Nuclei (%) [1]: 52.8% and 28.12% | Population Hoechst High Intensity Objects (%) [1]: 0.24% and 0% | Population Membrane Permeable-Phenotype (%) [1]: 0.92% and 0% | Population Mitochondria Different-Phenotype (%) [1]: 22.12% and 19.44% | Population Mitotic Cells (%) [1]: 92.86% and 89.66% | Population Normal (%) [1]: 99.76% and 100% | Population Pyknosed Nuclei (%) [1]: 44.28% and 67.97% | Population Apoptotic (%) [2]: 7.43% and 12.61% | Population Fragmented Nuclei (%) [2]: 2.74% and 5.1% | Population Healthy Nuclei (%) [2]: 52.13% and 34.18% | Population Hoechst High Intensity Objects (%) [2]: 0% | Population Membrane Permeable-Phenotype (%) [2]: 4.09% and 0% | Population Mitochondria Different-Phenotype (%) [2]: 19.88% and 13.43% | Population Mitotic Cells (%) [2]: 92.57% and 87.39% | Population Normal (%) [2]: 100% | Population Pyknosed Nuclei (%) [2]: 45.12% and 60.71% | Total Cell Count [2]: 328 and 196 | Population Apoptotic (%) [3]: 13.54% and 22% | Population Fragmented Nuclei (%) [3]: 2.1% and 4.17% | Population Healthy Nuclei (%) [3]: 77.73% and 54.17% | Population Hoechst High Intensity Objects (%) [3]: 0% | Population Membrane Permeable-Phenotype (%) [3]: 0.54% and 0% | Population Mitochondria Different-Phenotype (%) [3]: 3.78% and 6.15% | Population Mitotic Cells (%) [3]: 86.46% and 78% | Population Normal (%) [3]: 100% | Population Pyknosed Nuclei (%) [3]: 20.17% and 41.67% | Population Tubulin-Different-Phenotype (%) [3]: 3.51% and 9.23% | Population Apoptotic (%) [4]: 12.64% and 13.27% | Population Fragmented Nuclei (%) [4]: 3.74% | Population Healthy Nuclei (%) [4]: 72.99% and 50.47% | Population Hoechst High Intensity Objects (%) [4]: 0% and 0.93% | Population Membrane Permeable-Phenotype (%) [4]: 1.1% and 0% | Population Mitochondria Different-Phenotype (%) [4]: 5.86% and 10.19% | Population Mitotic Cells (%) [4]: 87.36% and 86.73% | Population Normal (%) [4]: 100% and 99.07% | Population Pyknosed Nuclei (%) [4]: 23.26% and 45.79% | Population Tubulin-Different-Phenotype (%) [4]: 5.86% and 3.7% | Total Cell Count [4]: 374 and 216 | Population Apoptotic (%) [5]: 17.39% and 25% | Population Fragmented Nuclei (%) [5]: 2.27% and 10.14% | Population Healthy Nuclei (%) [5]: 86.57% and 68.24% | Population Hoechst High Intensity Objects (%) [5]: 0.16% and 0.67% | Population Membrane Permeable-Phenotype (%) [5]: 5.42% and 4.95% | Population Mitochondria Different-Phenotype (%) [5]: 14.95% and 15.84% | Population Mitotic Cells (%) [5]: 82.61% and 75% | Population Normal (%) [5]: 99.84% and 99.33% | Population Pyknosed Nuclei (%) [5]: 11.17% and 21.62% | Population Apoptotic (%) [6]: 22.81% and 34.48% | Population Fragmented Nuclei (%) [6]: 4.16% and 5.49% | Population Healthy Nuclei (%) [6]: 85.07% and 70.04% | Population Hoechst High Intensity Objects (%) [6]: 0.19% and 0% | Population Membrane Permeable-Phenotype (%) [6]: 4% and 0.6% | Population Mitochondria Different-Phenotype (%) [6]: 19.78% and 24.1% | Population Mitotic Cells (%) [6]: 77.19% and 65.52% | Population Normal (%) [6]: 99.81% and 100% | Population Pyknosed Nuclei (%) [6]: 10.78% and 24.47% | Population Tubulin-Different-Phenotype (%) [6]: 0.89% and 5.42% | Total Cell Count [6]: 530 and 237
